Source: publication PMC11364517 (Neuron, 2024)

Key:
GRABNE2m [1] = test: Ligand selectivity of GRABNE2m expressed in HEK293T cells; format: cell-based; conditions: for fluorescence response of GRABNE2m to the ligand: HEK293T cells, trace amines and NE metabolites in full doses (Fig. S2C, S2D)
GRABNE2h [2] = test: Ligand selectivity of GRABNE2h expressed in HEK293T cells; format: cell-based; conditions: for fluorescence response of GRABNE2h to the ligand: HEK293T cells, trace amines and NE metabolites in full doses (Fig. S2C, S2D)
GRABNE2h [3] = conditions: read-out: apparent affinity values (EC50); n = 3
GRABNE2m [4] = conditions: read-out: apparent affinity values (EC50); n = 3
[5] = test system: optogenetically evoked NE release in the LC; test: Fiber photometry in the LC of freely moving TH-Cre mice during optogenetic; format: in vivo; conditions: i.p. injection; GRABNE2m and GRABNE2h
How it was run: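 Mice received hSyn-GRABNE2m or NE2h AAV plus Cre-dependent C1V1-YFP AAV (1 × 10¹³ genomic copies per ml) in the LC at 100 nl/min, 500 nl, under Avertin (500 mg/kg i.p.) or 1.5% isoflurane. LC fibres (105/125 μm) were implanted four weeks later. Photometry used a 473-nm laser, 25 μW at the fibre tip. Test compound was given i.p.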

Row | Structure (SMILES) | fluorescence response of GRABNE2m to the ligand (GRABNE2m [1]) | fluorescence response of GRABNE2h to the ligand (GRABNE2h [2]) | also measured
1 | COc1cc(C(O)CO)ccc1O (stereo not shown) [3-methoxy-4-hydroxyphenylglycol] | not respond | not respond | –
2 | NCCc1ccc(O)c(O)c1 [DA, dopamine] | – | – | EC50 (GRABNE2h [3]): 9 µM; EC50 (GRABNE2m [4]): 20 µM
3 | Fc1ccc(C(OCCN2CCN(CCCc3ccccc3)CC2)c2ccc(F)cc2)cc1 [GBR-12909] | – | – | effect on decay kinetics of the optogenetically evoked response [5]: no effect
4 | NC[C@H](O)c1ccc(O)c(O)c1 [NE, norepinephrine] | – | – | EC50 (GRABNE2h [3]): 0.19 µM; EC50 (GRABNE2m [4]): 0.38 µM
5 | CC(=O)OCC[N+](C)(C)C [acetylcholine] | do not respond | do not respond | –
6 | Nc1ncnc2c1ncn2[C@@H]1O[C@H](CO)[C@@H](O)[C@H]1O [adenosine] | do not respond | do not respond | –
7 | CCc1cc(Cl)c(OC)c(C(=O)NC[C@@H]2CCCN2CC)c1O [eticlopride] | – | – | effect on decay kinetics of the optogenetically evoked response [5]: no effect
8 | N[C@@H](CCC(=O)O)C(=O)O [glutamate, L-Glutamic acid] | do not respond | do not respond | –
9 | NCCc1c[nH]cn1 [histamine] | do not respond | do not respond | –
10 | CC(C)NCC(O)c1ccc(O)c(O)c1 (stereo not shown) [isoprenaline] | do not respond | do not respond | –
11 | COc1cc(C(O)CN)ccc1O (stereo not shown) [normetanephrine] | not respond | not respond | –
12 | NCC(O)c1ccc(O)cc1 (stereo not shown) [octopamine] | not respond | not respond | –
13 | NCCc1ccccc1 [phenethylamine] | not respond | not respond | –
14 | NCCc1c[nH]c2ccc(O)cc12 [serotonin] | do not respond | do not respond | –
15 | NCCc1ccc(O)cc1 [tyramine] | not respond | not respond | –
16 | COc1cc(C(O)C(=O)O)ccc1O (stereo not shown) [vanillylmandelic acid] | not respond | not respond | –
17 | COC(=O)[C@@H]1[C@H]2C[C@H]3c4[nH]c5ccccc5c4CCN3C[C@@H]2CC[C@@H]1O [yohimbine] | – | – | block of the NE-induced response of GRABNE2m (GRABNE2m [1]; HEK293T cells (Fig. S2D)): blocked; block of the NE-induced response of GRABNE2h (GRABNE2h [2]; HEK293T cells (Fig. S2D)): blocked
18 | NCCCC(=O)O [γ-aminobutyric acid] | do not respond | do not respond | –
